Data published in ChEMBL document CHEMBL3425458, “Design, synthesis and antitumor activity of triterpenoid pyrazine derivatives from 23-hydroxybetulinic acid” (Eur J Med Chem, 2015).

What was measured:
B16 [1] = assay: Induction of apoptosis in mouse B16 cells assessed as late apoptotic cells at 2.5 uM after 72 hrs by Annexin V-FITC/propidium iodide staining-based flow cytometry (reference value: 3.51%); assay type: functional
Method in brief: (§1)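 B16 cells were treated with vehicle or 1.25, 2.5 or 5 µM for 72 h. Annexin V/PI staining was read by flow cytometry. Values are mean ± SE of at least three independent experiments.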

B16 [2] = assay: Cell cycle arrest in mouse B16 cells assessed as accumulation of cells at G2 phase at 5 uM after 72 hrs by propidium iodide staining based flow cytometry (reference value: 16.73%); assay type: functional
[3] = Antiproliferative activity against human HL7702 cells assessed as growth inhibition after 72 hrs by MTT assay; assay type: cell-based; details: L02, 72 h
Method in brief: (§2)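 MTT assay on normal human hepatocyte line HL-7702, with 72 h treatment. Selectivity index is the IC50 in HL-7702 divided by the IC50 in each cancer cell line.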

[4] = Antiproliferative activity against human HL60 cells assessed as growth inhibition after 72 hrs by MTT assay; assay type: functional, cell-based; details: HL-60, 72 h
Method in brief: (§3)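 Values are mean ± S.D. from three different experiments, each performed in triplicate.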

HeLa [5] = assay: Selectivity index, ratio of IC50 for human HL7702 cells to IC50 for human HeLa cells by MTT assay; method in brief: as §2
B16 [6] = assay: Cell cycle arrest in mouse B16 cells assessed as accumulation of cells at S phase at 1.25 uM after 72 hrs by propidium iodide staining based flow cytometry (reference value: 59.21%); assay type: functional
B16 [7] = assay: Cell cycle arrest in mouse B16 cells assessed as accumulation of cells at G1 phase at 5 uM after 72 hrs by propidium iodide staining based flow cytometry (reference value: 24.06%); assay type: functional
Mus musculus [8] = assay: Toxicity against mouse xenografted with mouse B16 cells assessed as body weight at 30 mg/kg, ip administered after 7 days of tumor transplantation (reference value: 18.2 to 18.3 gms); assay type: organism-based; design: dose 30 mg/kg, route intraperitoneal; details: in vivo, 168 h
B16 [9] = assay: Induction of apoptosis in mouse B16 cells assessed as early apoptotic cells at 2.5 uM after 72 hrs by Annexin V-FITC/propidium iodide staining-based flow cytometry (reference value: 2.15%); assay type: functional; method in brief: as §1
B16 [10] = assay: Induction of apoptosis in mouse B16 cells assessed as viable cells at 2.5 uM after 72 hrs by Annexin V-FITC/propidium iodide staining-based flow cytometry (reference value: […]); assay type: functional; details: B16, 72 h, read-out: Activity
Mus musculus [11] = assay: Toxicity against mouse xenografted […] cells assessed as body weight at 30 mg/kg, ip administered after 7 days of tumor transplantation (reference value: 18.1 to 18.6 gms); assay type: organism-based; design: dose 30 mg/kg, route intraperitoneal; details: in vivo, 168 h
Method in brief: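 H22 liver cancer-bearing mice, 10 per group at start and end. Test article given ip at 30 mg/kg, with a vehicle group (0.5 mL/mouse, iv). Body weight was recorded at start and at end, alongside tumor weight.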

B16 [12] = assay: Induction of apoptosis in mouse B16 cells assessed as early apoptotic cells at 1.25 uM after 72 hrs by Annexin V-FITC/propidium iodide staining-based flow cytometry (reference value: 2.15%); assay type: functional; method in brief: as §1
B16 [13] = assay: Cell cycle arrest in mouse B16 cells assessed as accumulation of cells at G2/G1 phase at 2.5 uM after 72 hrs by propidium iodide staining based flow cytometry (reference value: 1.83%); assay type: functional
B16 [14] = assay: Antiproliferative activity against mouse B16 cells assessed as growth inhibition after 72 hrs by MTT assay; assay type: functional, cell-based; details: B16, 72 h
Method in brief: (§4)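 IC50 is the concentration inhibiting 50% cell growth. Values are mean ± S.D. from three different experiments, each performed in triplicate.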

[15] = Selectivity index, ratio of IC50 for human HL7702 cells to IC50 for human SF763 cells by MTT assay; method in brief: as §2
B16 [16] = assay: In vivo antitumor activity against mouse B16 cells xenografted in mouse assessed as tumor growth inhibitory ratio at 30 mg/kg, ip administered after 7 days of tumor transplantation measured at 25th day after tumor inoculation; assay type: functional; details: 168 h, route intraperitoneal
B16 [17] = assay: Cell cycle arrest in mouse B16 cells assessed as accumulation of cells at G2/G1 phase at 1.25 uM after 72 hrs by propidium iodide staining based flow cytometry (reference value: 1.83%); assay type: functional
B16 [18] = assay: Induction of apoptosis in mouse B16 cells assessed as early apoptotic cells at 5 uM after 72 hrs by Annexin V-FITC/propidium iodide staining-based flow cytometry (reference value: 2.15%); assay type: functional; method in brief: as §1
Bel-7402 = assay: Selectivity index, ratio of IC50 for human HL7702 cells to IC50 for human BEL7402 cells by MTT assay; method in brief: as §2
B16 [19] = assay: Cell cycle arrest in mouse B16 cells assessed as accumulation of cells at S phase at 5 uM after 72 hrs by propidium iodide staining based flow cytometry (reference value: 59.21%); assay type: functional
B16 [20] = assay: Cell cycle arrest in mouse B16 cells assessed as accumulation of cells at G2 phase at 2.5 uM after 72 hrs by propidium iodide staining based flow cytometry (reference value: 16.73%); assay type: functional
B16 [21] = assay: Induction of apoptosis in mouse B16 cells assessed as late apoptotic cells at 1.25 uM after 72 hrs by Annexin V-FITC/propidium iodide staining-based flow cytometry (reference value: 3.51%); assay type: functional; method in brief: as §1
[22] = Antiproliferative activity against human SF763 cells assessed as growth inhibition after 72 hrs by MTT assay; assay type: functional, cell-based; details: SF763, 72 h; method in brief: as §3
H22 = assay: In vivo antitumor activity […] cells xenografted in mouse assessed as tumor growth inhibitory ratio at 30 mg/kg, ip administered after 7 days of tumor transplantation measured at 25th day after tumor inoculation; assay type: functional; details: 168 h, route intraperitoneal
Method in brief: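 Mice bearing H22 liver cancer, 10 per group. Test article at 30 mg/kg ip. Vehicle 0.5 mL/mouse iv. Cyclophosphamide 30 mg/kg iv as positive control. Tumor weight recorded to give tumor inhibitory ratio.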

[23] = Selectivity index, ratio of IC50 for human HL7702 cells to IC50 for human HL60 cells by MTT assay; method in brief: as §2
B16 [24] = assay: Cell cycle arrest in mouse B16 cells assessed as accumulation of cells at G2/G1 phase at 5 uM after 72 hrs by propidium iodide staining based flow cytometry (reference value: 1.83%); assay type: functional
B16 [25] = assay: Induction of apoptosis in mouse B16 cells assessed as necrotic cells at 1.25 uM after 72 hrs by Annexin V-FITC/propidium iodide staining-based flow cytometry (reference value: […]); assay type: functional; method in brief: as §1
B16 [26] = assay: Selectivity index, ratio of IC50 for human HL7702 cells to IC50 for mouse B16 cells by MTT assay; method in brief: as §2
HeLa [27] = assay: Antiproliferative activity against human HeLa cells assessed as growth inhibition after 72 hrs by MTT assay; assay type: functional, cell-based; method in brief: as §4
B16 [28] = assay: Induction of apoptosis in mouse B16 cells assessed as viable cells at 5 uM after 72 hrs by Annexin V-FITC/propidium iodide staining-based flow cytometry (reference value: […]); assay type: functional; details: B16, 72 h, read-out: Activity
B16 [29] = assay: Induction of apoptosis in mouse B16 cells assessed as late apoptotic cells at 5 uM after 72 hrs by Annexin V-FITC/propidium iodide staining-based flow cytometry (reference value: 3.51%); assay type: functional; method in brief: as §1
[30] = Antiproliferative activity against human Bel7402 cells assessed as growth inhibition after 72 hrs by MTT assay; assay type: functional, cell-based; details: Bel-7402, 72 h; method in brief: as §4
B16 [31] = assay: Induction of apoptosis in mouse B16 cells assessed as necrotic cells at 2.5 uM after 72 hrs by Annexin V-FITC/propidium iodide staining-based flow cytometry (reference value: […]); assay type: functional; method in brief: as §1
B16 [32] = assay: Cell cycle arrest in mouse B16 cells assessed as accumulation of cells at G1 phase at 2.5 uM after 72 hrs by propidium iodide staining based flow cytometry (reference value: 24.06%); assay type: functional
B16 [33] = assay: Induction of apoptosis in mouse B16 cells assessed as viable cells at 1.25 uM after 72 hrs by Annexin V-FITC/propidium iodide staining-based flow cytometry (reference value: […]); assay type: functional; details: B16, 72 h, read-out: Activity
B16 [34] = assay: Cell cycle arrest in mouse B16 cells assessed as accumulation of cells at S phase at 2.5 uM after 72 hrs by propidium iodide staining based flow cytometry (reference value: 59.21%); assay type: functional
B16 [35] = assay: Cell cycle arrest in mouse B16 cells assessed as accumulation of cells at G1 phase at 1.25 uM after 72 hrs by propidium iodide staining based flow cytometry (reference value: 24.06%); assay type: functional
B16 [36] = assay: Cell cycle arrest in mouse B16 cells assessed as accumulation of cells at G2 phase at 1.25 uM after 72 hrs by propidium iodide staining based flow cytometry (reference value: 16.73%); assay type: functional
B16 [37] = assay: Induction of apoptosis in mouse B16 cells assessed as necrotic cells at 5 uM after 72 hrs by Annexin V-FITC/propidium iodide staining-based flow cytometry (reference value: […]); assay type: functional; method in brief: as §1

## C=C(C)[C@@H]1CC[C@]2(C(=O)N3CCOCC3)CC[C@]3(C)[C@H](CC[C@@H]4[C@@]5(C)Cc6nccnc6[C@@](C)(COC(C)=O)[C@@H]5CC[C@]43C)[C@@H]12
B16 [1]
  Activity: 11.48%
B16 [2]
  Activity: 3.27%
[3]
  IC50: 75.4 µM
[4]
  IC50: 7.11 µM
HeLa [5]
  Ratio IC50: 14.7
B16 [6]
  Activity: 61.15%
B16 [7]
  Activity: 33.46%
Mus musculus [8]
  Activity: 25.9 g
B16 [9]
  Activity: 20.14%
B16 [10]
  viability at 2.5 µM: 67.8%
Mus musculus [11]
  Activity: 25.9 g
B16 [12]
  Activity: 11.33%
B16 [13]
  Activity: 1.85%
B16 [14]
  IC50: 4.42 µM
[15]
  Ratio IC50: 21.4
B16 [16]
  inhibition in vivo at 30 mg/kg: 62.7%
B16 [17]
  Activity: 1.82%
B16 [18]
  Activity: 45.34%
Bel-7402
  Ratio IC50: 11
B16 [19]
  Activity: 63.27%
B16 [20]
  Activity: 6.54%
B16 [21]
  Activity: 5.18%
[22]
  IC50: 3.53 µM
H22
  inhibition in vivo at 30 mg/kg: 55.6%
[23]
  Ratio IC50: 11
B16 [24]
  Activity: 1.85%
B16 [25]
  Activity: 0.86%
B16 [26]
  Ratio IC50: 17.1
HeLa [27]
  IC50: 5.13 µM
B16 [28]
  viability at 5 µM: 40.6%
B16 [29]
  Activity: 12.1%
[30]
  IC50: 7.03 µM
B16 [31]
  Activity: 0.52%
B16 [32]
  Activity: 34.67%
B16 [33]
  viability at 1.25 µM: 82.6%
B16 [34]
  Activity: 58.79%
B16 [35]
  Activity: 29.67%
B16 [36]
  Activity: 9.18%
B16 [37]
  Activity: 1.96%
